Laboratory results: the M2OR odorant receptor database
Residue numbers refer to the chain shown, from its start.

How the values were obtained:
Conditions in all cases: stereoisomer not certain
O51F1 [1] = test system: T1, O51F1
T1 sequence (whole entry): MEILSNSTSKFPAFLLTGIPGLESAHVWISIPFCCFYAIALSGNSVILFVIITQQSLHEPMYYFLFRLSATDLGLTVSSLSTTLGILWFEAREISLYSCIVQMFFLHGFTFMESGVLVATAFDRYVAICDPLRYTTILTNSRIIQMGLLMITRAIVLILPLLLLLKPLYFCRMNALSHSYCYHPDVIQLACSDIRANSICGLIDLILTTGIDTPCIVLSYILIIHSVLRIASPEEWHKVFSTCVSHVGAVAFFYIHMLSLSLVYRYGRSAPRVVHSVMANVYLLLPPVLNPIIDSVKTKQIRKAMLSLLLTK
Outline: (§1)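 Assay methods differ from source to source, frequently being transient luciferase assays in mammalian cell lines. For each receptor–molecule pair, the label responsive (active) applies when the original authors judged the measured signal statistically different from baseline, and non-responsive (inactive) applies otherwise.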

O51F1 [2] = test system: T2, O51F1; remark: listed apart in the source
T2 sequence (whole entry): T1 sequence (whole entry) with A13T
Outline: as §1

O51F2 Y341S = test system: T3, O51F2 Y341S
T3 sequence (whole entry): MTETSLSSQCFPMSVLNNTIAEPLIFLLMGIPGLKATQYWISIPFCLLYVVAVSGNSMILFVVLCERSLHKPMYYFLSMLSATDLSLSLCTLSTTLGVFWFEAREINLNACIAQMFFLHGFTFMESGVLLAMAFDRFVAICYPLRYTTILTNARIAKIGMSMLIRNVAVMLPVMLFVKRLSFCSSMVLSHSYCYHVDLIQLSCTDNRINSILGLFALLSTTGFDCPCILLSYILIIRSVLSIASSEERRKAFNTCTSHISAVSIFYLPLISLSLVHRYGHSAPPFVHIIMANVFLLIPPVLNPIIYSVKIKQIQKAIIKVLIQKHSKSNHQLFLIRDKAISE
Outline: as §1

O51G1 = test system: T4, O51G1
T4 sequence (whole entry): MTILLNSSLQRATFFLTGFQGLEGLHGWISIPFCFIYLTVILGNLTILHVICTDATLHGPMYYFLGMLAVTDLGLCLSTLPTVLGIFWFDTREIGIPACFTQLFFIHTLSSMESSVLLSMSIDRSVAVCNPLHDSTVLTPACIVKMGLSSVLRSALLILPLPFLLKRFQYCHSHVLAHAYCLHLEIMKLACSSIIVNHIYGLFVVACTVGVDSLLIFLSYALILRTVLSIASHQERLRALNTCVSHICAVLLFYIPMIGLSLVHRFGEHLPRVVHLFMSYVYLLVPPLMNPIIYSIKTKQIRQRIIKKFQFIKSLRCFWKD
Outline: as §1

O51I1 V164L = test system: T5, O51I1 V164L
T5 sequence (whole entry): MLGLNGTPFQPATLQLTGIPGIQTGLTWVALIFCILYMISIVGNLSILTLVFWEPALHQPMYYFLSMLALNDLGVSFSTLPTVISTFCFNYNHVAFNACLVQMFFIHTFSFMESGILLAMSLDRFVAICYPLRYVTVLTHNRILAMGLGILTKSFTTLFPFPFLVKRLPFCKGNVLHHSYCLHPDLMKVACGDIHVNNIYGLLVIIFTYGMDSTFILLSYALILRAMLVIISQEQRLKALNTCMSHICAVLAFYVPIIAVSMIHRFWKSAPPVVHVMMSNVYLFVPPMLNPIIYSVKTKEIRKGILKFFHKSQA
Outline: as §1

O51J1 R75H I202V = test system: T6, O51J1 R75H I202V
T6 sequence (whole entry): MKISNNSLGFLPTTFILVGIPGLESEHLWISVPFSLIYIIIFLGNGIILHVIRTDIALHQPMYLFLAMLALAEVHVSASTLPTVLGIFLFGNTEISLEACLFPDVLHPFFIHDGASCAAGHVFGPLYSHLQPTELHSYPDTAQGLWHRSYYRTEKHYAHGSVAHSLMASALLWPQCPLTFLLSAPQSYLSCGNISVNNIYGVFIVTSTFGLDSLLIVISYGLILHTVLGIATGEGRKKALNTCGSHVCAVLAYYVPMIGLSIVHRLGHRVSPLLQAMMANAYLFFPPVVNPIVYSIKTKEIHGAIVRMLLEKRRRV
Outline: as §1

O51L1 = test system: T7, O51L1
T7 sequence (whole entry): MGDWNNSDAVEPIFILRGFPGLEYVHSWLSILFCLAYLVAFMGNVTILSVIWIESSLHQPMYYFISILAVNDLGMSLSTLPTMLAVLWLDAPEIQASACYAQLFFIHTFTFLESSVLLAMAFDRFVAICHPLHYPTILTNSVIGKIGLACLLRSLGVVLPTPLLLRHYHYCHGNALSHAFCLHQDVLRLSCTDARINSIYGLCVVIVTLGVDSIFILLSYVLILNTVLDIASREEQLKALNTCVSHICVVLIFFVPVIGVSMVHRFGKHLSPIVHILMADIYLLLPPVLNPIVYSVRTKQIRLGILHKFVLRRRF
Outline: as §1

O51T1 = test system: T8, O51T1
T8 sequence (whole entry): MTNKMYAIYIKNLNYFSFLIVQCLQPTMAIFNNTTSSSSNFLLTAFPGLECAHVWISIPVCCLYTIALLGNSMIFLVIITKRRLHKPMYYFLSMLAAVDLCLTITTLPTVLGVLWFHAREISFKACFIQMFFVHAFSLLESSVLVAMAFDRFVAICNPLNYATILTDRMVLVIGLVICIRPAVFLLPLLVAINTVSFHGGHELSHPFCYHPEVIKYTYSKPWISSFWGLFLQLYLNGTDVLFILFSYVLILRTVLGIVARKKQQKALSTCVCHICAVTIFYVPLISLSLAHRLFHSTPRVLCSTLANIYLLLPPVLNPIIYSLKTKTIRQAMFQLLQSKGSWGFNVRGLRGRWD
Outline: as §1

O51V1 L36F N51T G96W = test system: T9, O51V1 L36F N51T G96W
T9 sequence (whole entry): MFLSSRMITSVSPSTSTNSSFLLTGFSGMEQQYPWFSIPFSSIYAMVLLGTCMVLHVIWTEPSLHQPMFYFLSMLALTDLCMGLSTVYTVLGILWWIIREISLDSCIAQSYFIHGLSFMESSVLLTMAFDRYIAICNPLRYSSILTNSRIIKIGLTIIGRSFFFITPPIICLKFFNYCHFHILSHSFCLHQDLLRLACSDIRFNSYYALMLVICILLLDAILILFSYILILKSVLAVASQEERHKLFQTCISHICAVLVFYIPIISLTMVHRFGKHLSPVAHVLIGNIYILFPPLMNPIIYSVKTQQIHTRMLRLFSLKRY
Outline: as §1

O51J1 = test system: O51J1
Outline: as §1

Measured: odorant receptor agonist call

Sequence of O51J1 (as listed by the source): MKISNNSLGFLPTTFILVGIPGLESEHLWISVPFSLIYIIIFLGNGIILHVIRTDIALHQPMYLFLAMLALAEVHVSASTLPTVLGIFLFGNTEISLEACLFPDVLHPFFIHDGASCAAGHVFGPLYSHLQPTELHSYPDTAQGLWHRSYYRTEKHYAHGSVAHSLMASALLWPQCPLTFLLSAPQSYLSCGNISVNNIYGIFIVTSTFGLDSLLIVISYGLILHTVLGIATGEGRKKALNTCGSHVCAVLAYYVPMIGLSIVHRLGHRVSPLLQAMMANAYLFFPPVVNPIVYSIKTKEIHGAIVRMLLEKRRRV

CC1=C(O)C(=O)C(C)O1 (stereo not drawn)
not listed: O51J1
inactive: all other assays above

CCC1OC(=O)C(O)=C1C (stereo not drawn)
not listed: O51J1
inactive: all other assays above

CC1=NC(C)C(C)S1 (stereo not drawn)
not listed: O51J1
inactive: all other assays above

C=C(C)C1CCC(C)C(=O)C1 (stereo not drawn)
inactive: O51F1 [1] | O51F1 [2]

CC1=C(O)C(=O)OC1C (stereo not drawn)
not listed: O51J1
inactive: all other assays above

CCC1OC(C)=C(O)C1=O (stereo not drawn)
not listed: O51J1
inactive: all other assays above

CCCC(C)=CC(=O)O
inactive: O51J1

CCCCCCC=CCCC=O
not listed: O51F1 [2] | O51T1 | O51J1
inactive: all other assays above

CCCC(S)CCOC(C)=O (stereo not drawn)
not listed: O51J1
inactive: all other assays above

Cc1cnc(C)c(C)n1
not listed: O51J1
inactive: all other assays above
